Consider seven compounds from ChEMBL document CHEMBL4130487, “A pentanoic acid derivative targeting matrix metalloproteinase-2 (MMP-2) induces apoptosis in a chronic myeloid leukemia cell line” (Eur J Med Chem, 2017).

The target in one assay is T1, Interstitial collagenase (Homo sapiens, UniProt P03956).
T1 sequence (P03956 whole entry): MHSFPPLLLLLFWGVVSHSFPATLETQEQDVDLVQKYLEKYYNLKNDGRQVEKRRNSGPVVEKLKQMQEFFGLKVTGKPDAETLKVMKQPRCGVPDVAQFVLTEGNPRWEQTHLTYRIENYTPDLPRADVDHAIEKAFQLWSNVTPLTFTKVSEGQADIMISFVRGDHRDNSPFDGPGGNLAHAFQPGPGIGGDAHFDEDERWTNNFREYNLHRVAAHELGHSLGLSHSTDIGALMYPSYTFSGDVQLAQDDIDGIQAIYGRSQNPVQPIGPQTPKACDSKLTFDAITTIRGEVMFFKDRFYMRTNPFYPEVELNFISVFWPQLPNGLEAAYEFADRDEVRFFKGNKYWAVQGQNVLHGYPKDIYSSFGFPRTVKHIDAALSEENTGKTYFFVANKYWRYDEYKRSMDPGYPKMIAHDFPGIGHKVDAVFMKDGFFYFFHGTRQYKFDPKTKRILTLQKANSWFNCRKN
The assay can be described thus: Inhibition of recombinant human MMP1 (Phe100 to Gln268 residues) using Ac-Pro-Leu-Gly-S-Leu-Leu-Gly-OEt as substrate after 1 hr measured at 1 min time interval for 30 mins by microplate photometric method. A digest of the protocol: (§1)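 Commercial MMP kits; compound preincubated with enzyme before chromogenic substrate was added. Reactions at 37 °C for 1 h, with at least six inhibitor concentrations in triplicate. Absorbance at 410 nm read every 1 min for 30 min. NNGH used as reference inhibitor. IC50 taken from semi-logarithmic dose-response plots.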

Assay [1] addresses Matrix metalloproteinase-14 (Homo sapiens, UniProt P50281). Kind of assay: Inhibition of recombinant human MMP14 (Tyr112 to Arg298 residues) expressed in Escherichia coli using Ac-Pro-Leu-Gly-S-Leu-Leu-Gly-OEt as substrate after 1 hr measured at 1 min time interval for 30 mins by microplate photometric method. A digest of the protocol:
as §1

A further assay has as its system K562. Kind of assay: Cytotoxicity against human K562 cells assessed as reduction in cell viability after 48 hrs by MTT assay. As to conditions: K562, 48 h. It is filed as functional, cell-based. The method, boiled down:
(§2)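 A549, MDA-MB-231, K562, U937 and PBMC (PBMC from healthy donors) seeded at 1×10^3 cells/well and left 24 h, then exposed to compounds for 48 h at 37 °C, 5% CO2. Adherent lines were grown in DMEM, the others in RPMI-1640 with 10% heat-inactivated FBS. MTT read-out; viability expressed as % of untreated control. IC50 taken as the concentration giving 50% viability loss.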
(Formazan colour is commonly taken as a measure of viable cells.)

For assay [2], the target named is MMP-2/MMP-9 (Homo sapiens) (UniProt P08253+P14780). The assay can be described thus: Selectivity ratio of IC50 for recombinant human MMP9 (Phe107 to Pro449 residues) expressed in Escherichia coli to IC50 for recombinant human MMP2 (Tyr110 to Asp452 residues).
For assay [3], the target named is 72 kDa type IV collagenase (Homo sapiens, UniProt P08253). Kind of assay: Inhibition of recombinant human MMP2 (Tyr110 to Asp452 residues) using Ac-Pro-Leu-Gly-S-Leu-Leu-Gly-OEt as substrate after 1 hr measured at 1 min time interval for 30 mins by microplate photometric method. A digest of the protocol:
as §1

A further assay concerns U-937. Kind of assay: Cytotoxicity against human U937 cells assessed as reduction in cell viability after 48 hrs by MTT assay. As to conditions: U-937, 48 h. It is filed as functional, cell-based. A digest of the protocol:
as §2

The test system of a further assay is PBMC. Kind of assay: Cytotoxicity against human PBMC assessed as reduction in cell viability after 48 hrs by MTT assay. It is filed as cell-based. A digest of the protocol: as §2
Assay [4] has as its target Macrophage metalloelastase (Homo sapiens, UniProt P39900). The assay can be described thus: Inhibition of recombinant human MMP12 (Phe99 to Leu271 residues) expressed in Escherichia coli using Ac-Pro-Leu-Gly-S-Leu-Leu-Gly-OEt as substrate after 1 hr measured at 1 min time interval for 30 mins by microplate photometric method. The method, boiled down:
as §1

The target of assay [5] is Matrix metalloproteinase-9 (Homo sapiens, UniProt P14780). Kind of assay: Inhibition of recombinant human MMP9 (Phe107 to Pro449 residues) expressed in Escherichia coli using Ac-Pro-Leu-Gly-S-Leu-Leu-Gly-OEt as substrate after 1 hr measured at 1 min time interval for 30 mins by microplate photometric method. A digest of the protocol:
as §1

For another assay, the target named is Neutrophil collagenase (Homo sapiens, UniProt P22894). Kind of assay: Inhibition of recombinant human MMP8 (Phe99 to Gln269 residues) expressed in Escherichia coli using Ac-Pro-Leu-Gly-S-Leu-Leu-Gly-OEt as substrate after 1 hr measured at 1 min time interval for 30 mins by microplate photometric method. The method, boiled down:
as §1

A further assay concerns MDA-MB-231. The assay can be described thus: Cytotoxicity against human MDA-MB-231 cells assessed as reduction in cell viability after 48 hrs by MTT assay. It is filed as functional, cell-based. Conditions: MDA-MB-231, 48 h. The method, boiled down:
as §2

The test system of the next assay is A549. Kind of assay: Cytotoxicity against human A549 cells assessed as reduction in cell viability after 48 hrs by MTT assay. Conditions: A549, 48 h. It is filed as functional, cell-based. A digest of the protocol:
as §2

Where only a bound is given, the exact number is not on record here.

A word on the IC50: it is the concentration that inhibits the measured activity by half.

Sequence of Matrix metalloproteinase-9 (P14780 whole entry): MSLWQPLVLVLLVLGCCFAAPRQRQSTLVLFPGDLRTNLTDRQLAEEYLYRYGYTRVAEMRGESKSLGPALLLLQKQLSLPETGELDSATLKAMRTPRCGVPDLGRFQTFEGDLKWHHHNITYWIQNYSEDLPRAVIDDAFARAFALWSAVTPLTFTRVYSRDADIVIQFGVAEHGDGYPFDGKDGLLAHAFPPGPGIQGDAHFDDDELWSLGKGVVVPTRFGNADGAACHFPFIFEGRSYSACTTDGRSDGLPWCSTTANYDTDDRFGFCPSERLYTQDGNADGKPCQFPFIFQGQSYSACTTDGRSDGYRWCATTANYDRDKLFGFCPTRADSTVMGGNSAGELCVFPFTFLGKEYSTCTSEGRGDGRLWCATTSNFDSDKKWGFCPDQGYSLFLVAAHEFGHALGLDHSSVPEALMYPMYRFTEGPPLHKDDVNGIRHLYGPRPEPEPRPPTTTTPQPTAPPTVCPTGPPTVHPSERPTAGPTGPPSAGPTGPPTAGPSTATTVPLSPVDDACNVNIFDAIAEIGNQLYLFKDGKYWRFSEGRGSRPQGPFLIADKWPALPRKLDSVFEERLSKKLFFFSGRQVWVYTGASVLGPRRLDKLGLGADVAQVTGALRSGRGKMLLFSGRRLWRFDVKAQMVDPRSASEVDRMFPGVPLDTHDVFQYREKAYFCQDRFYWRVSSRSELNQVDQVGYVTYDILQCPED
Sequence of Macrophage metalloelastase (P39900 whole entry): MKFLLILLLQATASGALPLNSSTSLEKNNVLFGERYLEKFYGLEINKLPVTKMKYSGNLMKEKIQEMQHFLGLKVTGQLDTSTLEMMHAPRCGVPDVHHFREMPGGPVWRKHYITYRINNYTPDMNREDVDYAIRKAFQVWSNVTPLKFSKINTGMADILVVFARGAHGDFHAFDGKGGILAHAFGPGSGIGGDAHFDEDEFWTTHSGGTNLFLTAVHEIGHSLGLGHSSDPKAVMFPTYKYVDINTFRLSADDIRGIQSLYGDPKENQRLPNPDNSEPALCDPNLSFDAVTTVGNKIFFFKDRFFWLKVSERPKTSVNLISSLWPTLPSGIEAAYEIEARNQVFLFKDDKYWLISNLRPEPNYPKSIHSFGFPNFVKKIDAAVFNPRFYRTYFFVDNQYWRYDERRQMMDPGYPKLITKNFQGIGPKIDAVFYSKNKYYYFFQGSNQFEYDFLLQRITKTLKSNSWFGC
Sequence of 72 kDa type IV collagenase (P08253 whole entry): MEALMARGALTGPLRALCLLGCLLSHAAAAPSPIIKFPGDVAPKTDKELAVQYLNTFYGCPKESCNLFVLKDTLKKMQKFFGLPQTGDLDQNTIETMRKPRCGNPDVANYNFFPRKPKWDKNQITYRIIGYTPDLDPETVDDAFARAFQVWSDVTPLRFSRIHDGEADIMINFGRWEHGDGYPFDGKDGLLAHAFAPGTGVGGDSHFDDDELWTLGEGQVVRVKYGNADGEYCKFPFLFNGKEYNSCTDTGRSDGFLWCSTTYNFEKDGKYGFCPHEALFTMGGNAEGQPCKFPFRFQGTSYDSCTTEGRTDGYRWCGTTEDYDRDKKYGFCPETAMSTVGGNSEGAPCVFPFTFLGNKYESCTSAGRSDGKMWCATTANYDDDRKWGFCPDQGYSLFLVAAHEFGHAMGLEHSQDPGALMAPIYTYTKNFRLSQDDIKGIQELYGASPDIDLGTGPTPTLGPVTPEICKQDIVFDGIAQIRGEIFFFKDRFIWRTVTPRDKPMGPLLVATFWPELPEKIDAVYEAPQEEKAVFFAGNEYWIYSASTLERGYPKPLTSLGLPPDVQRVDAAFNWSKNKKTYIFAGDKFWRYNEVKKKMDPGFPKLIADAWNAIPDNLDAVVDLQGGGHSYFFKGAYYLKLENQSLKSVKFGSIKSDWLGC
Sequence of Neutrophil collagenase (P22894 whole entry): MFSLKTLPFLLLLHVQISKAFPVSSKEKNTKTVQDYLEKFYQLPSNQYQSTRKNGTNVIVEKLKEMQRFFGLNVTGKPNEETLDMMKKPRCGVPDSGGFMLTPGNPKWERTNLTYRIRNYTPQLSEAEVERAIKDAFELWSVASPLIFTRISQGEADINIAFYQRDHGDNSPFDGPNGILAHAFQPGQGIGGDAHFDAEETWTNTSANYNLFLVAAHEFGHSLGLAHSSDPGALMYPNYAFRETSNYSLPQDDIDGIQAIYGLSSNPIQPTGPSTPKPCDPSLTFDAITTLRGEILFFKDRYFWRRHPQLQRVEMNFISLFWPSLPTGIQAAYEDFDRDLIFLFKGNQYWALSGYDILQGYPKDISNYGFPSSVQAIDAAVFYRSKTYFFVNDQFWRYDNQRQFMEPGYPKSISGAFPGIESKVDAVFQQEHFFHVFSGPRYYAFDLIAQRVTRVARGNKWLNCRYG

For the compound `O=C(CC[C@H](NS(=O)(=O)c1ccc([N+](=O)[O-])cc1)C(=O)O)NCc1ccccc1`, the IC50 at Interstitial collagenase was over 500 µM; in assay [1], 109 µM; in the assay with K562, 23.4 µM; in assay [3] it was 0.21 µM; with U-937 it was 102 µM; in the assay on PBMC it was over 1000 µM. Besides, the IC50 came out at 95.2 µM in assay [4]; 6.37 µM in [5]; 173 µM at Neutrophil collagenase; 175 µM in the assay on MDA-MB-231; 343 µM in the assay with A549. Besides, the Ratio IC50 in [2] is over 25.

Consider `CCCCNC(=O)CC[C@H](NS(=O)(=O)c1ccc([N+](=O)[O-])cc1)C(=O)O`, for which the IC50 on Interstitial collagenase is over 500 µM; in assay [1], 111 µM; with K562, 19.7 µM; in [3], 4.07 µM; in the assay on U-937, 94 µM; in the assay on PBMC, over 1000 µM. The IC50 was 198 µM in [4]; 6.36 µM in assay [5]; 346 µM on Neutrophil collagenase; over 500 µM in the assay on MDA-MB-231; 276 µM in the assay on A549.

Regarding `CCNC(=O)CC[C@H](NS(=O)(=O)c1ccc([N+](=O)[O-])cc1)C(=O)O`, the IC50 is over 500 µM on Interstitial collagenase; 87.1 µM in [1]; over 500 µM in the assay on K562; 5.34 µM in assay [3]; 89.4 µM in the assay on U-937; over 1000 µM in the assay on PBMC. Further, the IC50 was 109 µM in [4]; 4.8 µM in assay [5]; 298 µM on Neutrophil collagenase; over 500 µM in the assay on MDA-MB-231; 221 µM in the assay with A549.

Take `NC(=O)CC[C@H](NS(=O)(=O)c1ccc([N+](=O)[O-])cc1)C(=O)O`: the IC50 at Interstitial collagenase is over 500 µM; in [1], 76.3 µM; with K562, over 500 µM; in assay [3] it was 1.65 µM; in the assay on U-937 it was over 500 µM; in the assay on PBMC, over 1000 µM. Also, the IC50 in assay [4] is 100 µM; in assay [5], 7 µM; at Neutrophil collagenase, 199 µM; in the assay on MDA-MB-231 it was over 500 µM; in the assay with A549 it was over 500 µM. Besides, the Ratio IC50 in [2] was 4.24.

In the case of `CNC(=O)CC[C@H](NS(=O)(=O)c1ccc([N+](=O)[O-])cc1)C(=O)O`, the IC50 on Interstitial collagenase was over 500 µM; in assay [1], over 500 µM; in the assay with K562 it was over 500 µM; in assay [3], 2.85 µM; in the assay with U-937, over 500 µM; in the assay on PBMC, over 1000 µM. Moreover, the IC50 in [4] was over 500 µM; in [5] it was 7.5 µM; at Neutrophil collagenase, 401 µM; in the assay with MDA-MB-231, over 500 µM; in the assay with A549, over 500 µM. The Ratio IC50 in [2] was determined as 2.63.

Regarding `CC(C)CNC(=O)CC[C@H](NS(=O)(=O)c1ccc([N+](=O)[O-])cc1)C(=O)O`, the IC50 at Interstitial collagenase is over 500 µM; in assay [1], 309 µM; in the assay with K562 it was 42.5 µM; in assay [3], 8.52 µM; with U-937, 93.8 µM; with PBMC it was over 1000 µM. The IC50 in assay [4] was over 500 µM; in [5], 5.14 µM; on Neutrophil collagenase it was 483 µM; with MDA-MB-231, over 500 µM; in the assay on A549, over 500 µM.

With `CC(C)NC(=O)CC[C@H](NS(=O)(=O)c1ccc([N+](=O)[O-])cc1)C(=O)O`, the IC50 was over 500 µM on Interstitial collagenase; 301 µM in [1]; 19.8 µM with K562; 2.12 µM in assay [3]; 95.1 µM in the assay with U-937; over 1000 µM with PBMC. Besides, the IC50 in assay [4] was 493 µM; in [5] it was 5.97 µM; on Neutrophil collagenase it was over 500 µM; with MDA-MB-231, over 500 µM; in the assay with A549 it was over 500 µM. In addition, the Ratio IC50 in assay [2] worked out at 2.82.
